Test results: article PMC7225057 (Journal of molecular biology, 2020)
Substitutions are numbered along the chain they refer to. Values belong to the compound of their own block, whether it stands above or below them. Residues, ends and D or L forms follow the SMILES beside them. *: point of attachment. FITC = O=C1OC2(c3ccc(O)cc3Oc3cc(O)ccc32)c2ccc(NC(=S)*)cc21; Ahx = NCCCCCC(=O)O

Experiments:
[1] = system: IL-7 receptor α unit (IL-7Rα) ectodomain; conditions: cited from earlier work
CTR = conditions: cited from earlier work
[2] = system: Pituitary adenylate cyclase activating polypeptide (PACAP) type I (PAC1) receptor; conditions: tunicamycin treatment, binding capacity not altered; cited from earlier work
[3] = biological target: RAMP1-CTR.34–141 WT (PNGase F) (Homo sapiens, UniProt O60894+P30988, N125D/N130D/N73D); assay: FP saturation binding, RAMP1-CTR.34–141 WT, PNGase F; conditions: Figure S8D, 10 nM probe, pH 7.4, N = 3
In short: (§1)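 RAMP1-CTR ECD fusion WT was expressed in HEK293S GnTI cells, TEV-cleaved to remove MBP, then purified by IMAC/SEC. FP saturation binding at room temperature used 10 nM FITC-peptide probe and titrated receptor. Buffer: HEPES pH 7.4 with BSA, maltose, EDTA, Tween 20. Duplicates, pKD by nonlinear fit.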

[4] = biological target: T1, RAMP1-CTR.34–141 WT (inactive PNGase F) (Homo sapiens, UniProt O60894+P30988, fusion); assay: FP saturation binding, RAMP1-CTR.34–141 WT, inactive PNGase F; conditions: Figure S8D, 10 nM probe, pH 7.4, mean ± SEM, N = 3
T1 sequence (P30988 34-141): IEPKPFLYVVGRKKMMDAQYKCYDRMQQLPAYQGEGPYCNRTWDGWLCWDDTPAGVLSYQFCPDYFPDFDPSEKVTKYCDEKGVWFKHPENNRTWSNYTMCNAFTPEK
In short: as §1

RAMP1-CTR.34–141 N130D = biological target: T2, RAMP1-CTR.34–141 N130D (Homo sapiens, UniProt O60894+P30988, N130D/fusion); assay: FP saturation binding, RAMP1-CTR.34–141 N130D; conditions: Figure S8D; no enzyme; 10 nM probe, pH 7.4; mean ± SEM, N = 3
T2 sequence (P30988 34-141 N130D): T1 sequence (P30988 34-141) with N97D

CTR ECD = conditions: isolated ECD; cited from earlier work
[5] = biological target: T3, Glycan-free CTR.38–141 WT (CTR ECD; E. coli) (Homo sapiens, UniProt P30988); assay: FP saturation binding, glycan-free CTR.38–141 WT; conditions: glycan-free vs Endo H-treated WT
T3 sequence (P30988 38-141): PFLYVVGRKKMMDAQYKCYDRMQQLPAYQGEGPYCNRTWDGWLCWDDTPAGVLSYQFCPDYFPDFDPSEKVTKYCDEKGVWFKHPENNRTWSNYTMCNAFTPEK

[6] = biological target: T4, CTR.38–141 N130D (CTR ECD; HEK293S GnTI^−, Endo H) (Homo sapiens, UniProt P30988, N130D); assay: FP saturation binding, CTR.38–141 N130D, Endo H; conditions: N130D vs Endo H-treated WT
T4 sequence (P30988 38-141 N130D): T3 sequence (P30988 38-141) with N93D

[7] = system: glucagon-like peptide 1 receptor (GLP-1R); conditions: cited from earlier work
[8] = system: glucagon-like peptide 1 receptor (GLP-1R); conditions: cited from earlier work; remark: listed apart in the source
[9] = system: PTH type 1 receptor (PTH1R); conditions: cited from earlier work

Compound: IL-7: IL-7, ligand of IL-7 receptor α unit
- association rate with N-glycosylated receptor [1]: accelerated association rate
- effect of N-glycosylation on binding affinity [1]: significantly increased IL-7 binding affinity

Compound: salmon calcitonin
- affinity vs human calcitonin (CTR): higher affinity than human calcitonin

Compound: PACAP-27
- affinity decrease by tunicamycin [2]: 30 fold

- pKD [3]: < 5.0
- pKD [4]: 6.01 ± 0.03
- pKD (RAMP1-CTR.34–141 N130D): 5.12 ± 0.07
Compound: CC(C)C[C@H](NC(=O)[C@H](CCCNC(=N)N)NC(=O)[C@@H](NC(=O)[C@H](CC(C)C)NC(=O)[C@H](Cc1ccccc1)NC(=O)[C@H](CC(N)=O)NC(=O)[C@H](C)NC(=O)CCCCCNC(=S)Nc1ccc2c(c1)C(=O)OC21c2ccc(O)cc2Oc2cc(O)ccc21)C(C)C)C(=O)N[C@@H](CCC(N)=O)C(=O)N[C@H](C(=O)N[C@@H](Cc1ccc(O)cc1)C(=O)N1CCC[C@H]1C(=O)N[C@@H](CCCNC(=N)N)C(=O)N[C@H](C(=O)N[C@@H](CC(N)=O)C(=O)N[C@H](C(=O)NCC(=O)N[C@@H](C)C(=O)N[C@@H](CC(N)=O)C(=O)N[C@H](C(=O)N[C@@H](Cc1ccc(O)cc1)C(N)=O)[C@@H](C)O)C(C)C)[C@@H](C)O)[C@@H](C)O [FITC-AC413(6–25)] ({FITC-Ahx}-ANFLVRLQTYPRTNVGANTY-NH2; N-terminus and C-terminus assumed)

Compound: calcitonin
- binding affinity enhancement by CTR N-glycosylation (CTR ECD): ~ 10 fold

- affinity decrease [5]: over 5 fold
- affinity decrease [6]: over 5 fold
Compound: C[C@@H](O)[C@H](NC(=O)[C@H](CC(N)=O)NC(=O)[C@@H](NC(=O)[C@H](CCCNC(=N)N)NC(=O)[C@@H]1CCCN1C(=O)[C@H](Cc1ccc(O)cc1)NC(=S)Nc1ccc2c(c1)C(=O)OC21c2ccc(O)cc2Oc2cc(O)ccc21)[C@@H](C)O)C(=O)NCC(=O)N[C@@H](CO)C(=O)NCC(=O)N[C@H](C(=O)N1CCC[C@H]1C(N)=O)[C@@H](C)O [FITC-sCT(22–32)] ({FITC}-YPRTNTGSGTP-NH2)

Compound: GLP-1: GLP-1, ligand of glucagon-like peptide 1 receptor
- affinity, double mutation of two N-glycosylation sites [7]: significantly reduced GLP-1 affinity
- signaling potency, double mutation of two N-glycosylation sites [8]: significantly reduced GLP-1 affinity and signaling potency

Compound: PTH: PTH, ligand of PTH type 1 receptor
- binding affinity, N161D mutation ([9]; N161D mutation of PTH1R): did not change the binding affinity for PTH
- binding affinity after tunicamycin ([9]; human PTH1R expressed in mammalian cells, tunicamycin treatment): no changes in PTH binding affinity
